# Reference: ChEMBL document CHEMBL1123129, “Hypolipidemic activity of indan-1,3-dione derivatives in rodents” (J Med Chem, 1985)
# How the values were obtained:
# [1] = system: Mus musculus; test: In Vivo effect for the hypolipidemic activity on Hepatic lipoprotein lipase in CF1 mice after 16 days administered orally at a dose of 60 mg/kg; type: functional; conditions: route oral
# Outline: (§1)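 CF1 male mice are dosed orally at 10–60 mg/kg per day for 16 days, with 1% CMC as the control vehicle. Liver is homogenized at 10% in 0.25 M sucrose + 0.001 M EDTA, pH 7.2. Enzymes are assayed by literature methods, with Lowry protein. Activity is given as % of control (X ± SD, N = 6), with p from Student's t test.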
# [2] = system: Mus musculus; test: Compound was evaluated for the hypolipidemic activity in CF1 male mice at a dose of 60 mg/kg orally for Serum triglyceride at 16th day; type: functional; conditions: route oral
# Outline: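 CF1 male mice dosed orally at 10–60 mg/kg per day, with 1% CMC as the vehicle control; N = 6 per group. Serum cholesterol was read on days 9 and 16 and serum triglyceride on day 16. Liver lipids were extracted on day 16 and assayed for cholesterol, triglyceride, neutral lipid, phospholipid and protein. Values are given as % of control ± SD.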
# [3] = target: T1, Cholesterol 7-alpha-hydroxylase (Cytochrome P450 7A1) (Mus musculus, UniProt Q64505); test: In vitro percent Cholesterol 7-alpha-hydroxylase activity in mouse CF1 liver microsomes at 50 uM; parameters: species or system Microsome; conditions: read-out: Control
# T1 sequence (Q64505 whole entry): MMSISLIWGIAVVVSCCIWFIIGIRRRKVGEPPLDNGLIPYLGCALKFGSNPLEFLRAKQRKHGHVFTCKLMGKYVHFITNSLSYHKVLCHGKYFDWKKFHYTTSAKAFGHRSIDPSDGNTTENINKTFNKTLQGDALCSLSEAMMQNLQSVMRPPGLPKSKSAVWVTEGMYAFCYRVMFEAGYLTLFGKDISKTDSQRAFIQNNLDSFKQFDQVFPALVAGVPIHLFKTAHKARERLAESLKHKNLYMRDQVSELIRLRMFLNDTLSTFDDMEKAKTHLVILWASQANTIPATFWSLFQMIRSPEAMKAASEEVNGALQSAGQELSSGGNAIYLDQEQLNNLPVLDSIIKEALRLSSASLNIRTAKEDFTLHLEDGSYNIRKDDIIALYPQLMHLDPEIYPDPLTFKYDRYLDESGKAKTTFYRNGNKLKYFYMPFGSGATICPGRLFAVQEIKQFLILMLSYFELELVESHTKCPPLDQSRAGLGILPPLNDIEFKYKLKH
# Outline: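 Mouse liver enzymes assayed in vitro on 10% homogenates of CF1 male mouse liver, with test drug added at 50–200 μM. Each enzyme follows a published procedure. Protein is measured by Lowry. Activity is given as % of untreated control (X ± SD, N = 6).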
# [4] = system: Rattus norvegicus; test: Compound was evaluated for the hypolipidemic activity at 20 mg/kg per day orally for 14 days on neutral lipids content in rat LDL; type: functional; conditions: route oral
# Outline: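 Male Sprague–Dawley rats (~300 g) were dosed orally each day. Blood was drawn from the abdominal vein. Lipoprotein fractions (chylomicron, VLDL, LDL, HDL) were separated by the Hatch–Lees and Havel methods. Each fraction was assayed for cholesterol, triglyceride (enzymatic kit), neutral lipids, phospholipids and Lowry protein. Values are % of 1% CMC vehicle control, N = 6.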
# [5] = system: Mus musculus; test: Compound was evaluated for the hypolipidemic activity in CF1 male mice at a dose of 40 mg/kg orally for Serum cholesterol at 16th day; type: functional; conditions: route oral
# Outline: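 CF1 male mice received the agent orally in 1% CMC at 10–60 mg/kg per day. Tail-vein blood was taken on days 9 and 16. Serum cholesterol was measured by modified Liebermann–Burchard on duplicate 25-µL samples, and serum triglyceride on day 16 in duplicate 50-µL samples. Values are % of vehicle control, mean ± SD, N = 6; Student's t test.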
# [6] = system: Mus musculus; test: Hypolipidemic activity in CF1 male mice at a dose of 20 mg/kg per day, serum triglyceride measured on the 16th day; type: functional
# Outline: (§2)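 CF1 male mice (~30 g) were given 20 mg/kg per day ip at 11:00 a.m.; N = 6 per group. Tail-vein serum was collected in nonheparinized microcapillaries. Cholesterol was measured on days 9 and 16 by modified Liebermann–Burchard on duplicate 25 µL samples. Triglyceride was measured on day 16 in a separate group, duplicate 50 µL. Values are % control ± SD; Student's t test.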
# [7] = target: T2, ATP-citrate synthase (Mus musculus) (UniProt Q91V92); test: In Vivo effect for the hypolipidemic activity on ATP-Citrate Lyase in CF1 mice after 16 days administered orally at a dose of 60 mg/kg; type: organism-based; parameters: dose 60 mg/kg; outline: as §1
# T2 sequence (whole entry): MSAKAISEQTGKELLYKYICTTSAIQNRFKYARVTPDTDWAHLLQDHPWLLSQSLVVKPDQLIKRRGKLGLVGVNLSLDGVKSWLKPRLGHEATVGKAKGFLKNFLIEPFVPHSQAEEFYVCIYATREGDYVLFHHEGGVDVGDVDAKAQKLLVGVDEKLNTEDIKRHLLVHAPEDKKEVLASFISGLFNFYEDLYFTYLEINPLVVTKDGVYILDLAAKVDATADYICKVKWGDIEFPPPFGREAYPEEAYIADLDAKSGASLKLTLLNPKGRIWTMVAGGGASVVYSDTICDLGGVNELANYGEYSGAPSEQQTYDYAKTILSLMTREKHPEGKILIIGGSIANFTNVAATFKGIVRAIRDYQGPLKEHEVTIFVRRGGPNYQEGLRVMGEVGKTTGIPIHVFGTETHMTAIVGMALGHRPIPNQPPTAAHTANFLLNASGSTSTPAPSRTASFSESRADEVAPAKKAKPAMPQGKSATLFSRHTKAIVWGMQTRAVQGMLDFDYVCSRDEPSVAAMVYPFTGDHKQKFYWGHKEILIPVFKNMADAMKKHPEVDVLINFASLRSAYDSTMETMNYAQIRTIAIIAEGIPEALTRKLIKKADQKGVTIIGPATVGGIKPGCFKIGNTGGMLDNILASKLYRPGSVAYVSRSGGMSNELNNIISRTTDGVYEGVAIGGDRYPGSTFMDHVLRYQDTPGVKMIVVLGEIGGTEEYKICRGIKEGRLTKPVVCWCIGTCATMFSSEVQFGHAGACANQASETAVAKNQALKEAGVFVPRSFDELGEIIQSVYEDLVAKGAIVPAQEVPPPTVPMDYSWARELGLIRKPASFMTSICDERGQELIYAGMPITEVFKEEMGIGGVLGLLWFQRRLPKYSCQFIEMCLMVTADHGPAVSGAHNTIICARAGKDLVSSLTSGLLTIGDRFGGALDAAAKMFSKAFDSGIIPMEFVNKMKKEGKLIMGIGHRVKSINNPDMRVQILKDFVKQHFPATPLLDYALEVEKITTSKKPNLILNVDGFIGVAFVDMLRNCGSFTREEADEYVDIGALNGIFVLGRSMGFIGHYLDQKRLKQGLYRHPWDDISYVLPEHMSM
# [8] = In Vitro evaluation for the CF1 liver enzyme activity on Acyl cholesterol acyltransferase at concentration 50 uM
# Outline: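 Liver was taken from CF1 male mice and made into 10% homogenates, which were incubated with test compound at 50, 100 or 200 µM. Each enzyme was assayed by its literature method, and protein was measured by Lowry. N = 6. Activity is expressed as % of untreated control ± SD.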
# [9] = system: Rattus norvegicus; test: Compound was evaluated for the hypolipidemic activity in Sprague-Dawley rats at a dose of 20 mg/kg orally for Serum cholesterol at 9th day; type: functional; conditions: route oral
# Outline: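 Sprague–Dawley male rats (~350 g) received 20 mg/kg per day orally, with 1% CMC as the vehicle control; N = 6. Tail-vein blood was taken between 8:00 and 9:30 a.m. on days 9 and 16 and spun for 3 min to obtain serum. Cholesterol was measured by a modified Liebermann–Burchard reaction and triglyceride by kit. Values are % control ± SD; significance by Student's t test.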
# [10] = target: T1, Cholesterol 7-alpha-hydroxylase (Cytochrome P450 7A1); test: In vivo effect on Cholesterol 7-alpha-hydroxylase activity in CF1 mice after 16 days at 10 mg/kg oral dose; type: functional, organism-based; parameters: dose 10 mg/kg, route oral; conditions: read-out: Control; outline: as §1
# [11] = system: Mus musculus; test: Hypolipidemic activity in CF1 male mice at a dose of 20 mg/kg per day, serum cholesterol measured on the 16th day; type: functional; outline: as §2
# [12] = system: Rattus norvegicus; test: Compound was evaluated for the hypolipidemic activity at 20 mg/kg per day orally for 14 days on phospholipids content in rat small intestine.; type: functional; conditions: route oral
# Outline: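 Male Sprague–Dawley rats were dosed orally for 14 days. Liver, small intestine and a 24-h fecal collection were lipid-extracted. Extracts were assayed for cholesterol (modified Liebermann–Burchard), triglyceride (enzymatic kit), neutral lipids, phospholipids and protein. Values are % of 1% CMC vehicle control, mean ± SD, N = 6.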
compound,measurement,setting,value
COc1ccc(C2C(=O)c3ccccc3C2=O)cc1 [ANISINDIONE],Control,[1],89%
same,Control,[2],67%
same,activity at 50 µM,[3],106%
same,Control,[4],69%
same,Control,[5],48%
same,"Serum triglyceride, % of control",[6],42%
same,Control,[7],93%
same,Control,[8],94%
same,Control,[9],74%
same,activity at 384 h,[10],52%
same,"Serum cholesterol, % of control",[11],59%
same,Control,[12],136%
